Laboratory results published in ChEMBL document CHEMBL4052722, “Virtual screening, synthesis and biological evaluation of DNA intercalating antiviral agents” (Bioorg Med Chem Lett, 2017).

Key:
[1] = Cytotoxicity against African green monkey CV1 cells assessed as cell viability at 0.1 to 100 uM preincubated for 4 hrs measured after 24 hrs by MTT assay relative to control; assay type: cell-based, CV-1; conditions: chlorocebus aethiops, read-out: Activity
Method in brief: (§1)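 CV-1 cells were exposed to test samples at 0.1, 10 and 100 μM. Viability was read by MTT assay.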

[2] = Cytotoxicity against African green monkey CV1 cells assessed as reduction in cell viability preincubated for 4 hrs measured after 24 hrs by MTT assay relative to control; assay type: cell-based, CV-1; conditions: chlorocebus aethiops; method in brief: as §1
[3] = species: Bos taurus; assay: Displacement of ethidium bromide from calf thymus DNA by fluorescence binding assay
[4] = tested on: Vesicular stomatitis virus; assay: Antiviral activity against Vesicular stomatitis virus at 0.2 to 620 uM after 24 hrs post infection relative to control; assay type: functional

Row | SMILES | viability at 24 h, up to 100 µM [1] [%] | CC50 at 24 h [2] [µM] | log Ka [3] | Activity [4] [%]
1 | CN(C)CCn1c2ccccc2c2nc3ccccc3nc21 | 62 | 10 | 5.93 | 75
2 | CCN(CC)CCNC(=O)CCCN1C(=O)c2cccc3cccc(c23)C1=O |  |  | 6.13 | 20
3 | CN(C)CCCCCCn1c2ccccc2c2nc3ccccc3nc21 |  |  | 5.81 | 82
4 | O=C(Cn1c2ccccc2c2nc3ccccc3nc21)NCCNCCO |  |  | 5.37 | 70
5 | CCN(CC)CCN1C(=O)/C(=N\NC(=O)CN2CCOCC2)c2ccccc21 |  |  | 6.21 | 8
6 | CN1CCN(CCn2c3ccccc3c3nc4ccccc4nc32)CC1 | 82 | 50 | 5.87 | 85
7 | O=C(CCCn1c2ccccc2c2nc3ccccc3nc21)NCCCN1CCOCC1 | 85 | > 100 | 5.11 | 
8 | CCCCN(CC)CCn1c2ccccc2c2nc3ccccc3nc21 |  |  | 6.01 | 50
9 | O=C(CCCn1c2ccccc2c2nc3ccccc3nc21)OCCN1CCOCC1 | 102 | > 100 | 5.7 | 80
10 | CCN(CC)CCCNC(=O)CCCCCN1C(=O)c2cccc3cccc(c23)C1=O |  |  | 6.81 | 50
11 | CN(C)CCOC(=O)Cn1c2ccccc2c2nc3ccccc3nc21 |  |  | 5.46 | 0
12 | O=C(Cn1c2ccccc2c2nc3ccccc3nc21)NCCN1CCOCC1 | 109 | > 100 | 5.13 | 50
13 | CN1CCN(CC(=O)N/N=C2\C(=O)Nc3ccccc32)CC1 |  |  | 5.43 | 80
14 | O=C(CN1CCCC1)NN1C(=O)c2cccc3cccc(c23)C1=O | 99 | > 100 | 5.41 | 
15 | COC(=O)CN(C)CCCN1C(=O)c2cccc3cccc(c23)C1=O | 90 | > 100 |  | 
16 | CCN(CC)CCNC(=O)CCN1C(=O)c2cccc3cccc(c23)C1=O |  |  | 5.85 | 20
17 | CN(C)CCNC(=O)CCCn1c2ccccc2c2nc3ccccc3nc21 | 93 | 100 | 5.01 | 
18 | CN1CCN(CCn2c3ccc4ccccc4c3c3nc4ccccc4nc32)CC1 |  |  | 6.58 | 17

Row | SMILES | viability at 24 h, up to 100 µM [1] [%] | CC50 at 24 h [2] [µM] | log Ka [3] | Activity [4] [%]
19 | c1ccc2nc3c(nc2c1)c1ccccc1n3CCN1CCOCC1 |  |  | 5.89 | 85
20 | O=C(CN1CCCC1)N/N=C1/C(=O)Nc2ccc3ccccc3c21 |  |  | 6.44 | 10
21 | CN(CCO)CCN1C(=O)c2cccc3cccc(c23)C1=O | 88 | > 100 |  | 
22 | c1ccc2nc3c(nc2c1)c1ccccc1n3CCCN1CCOCC1 |  |  | 6.09 | 25
23 | CC1CCN(CC(=O)N/N=C2\C(=O)Nc3ccccc32)CC1 |  |  | 5.4 | 60
24 | CN1CCN(CC(=O)N/N=C2\C(=O)Nc3ccc4ccccc4c32)CC1 |  |  | 5.99 | 70
25 | O=C(Cn1c2ccccc2c2nc3ccccc3nc21)NCCCN1CCOCC1 | 102 | > 100 | 5.32 | 60
26 | CN(C)CCCn1c2ccccc2c2nc3ccccc3nc21 |  |  | 6.01 | 23
27 | OCCNCCCn1c2ccccc2c2nc3ccccc3nc21 |  |  | 6.4 | 37
28 | CN(C)CCCOC(=O)CCCn1c2ccccc2c2nc3ccccc3nc21 |  |  | 5.32 | 100
29 | O=C(CN1CCCCC1)N/N=C1/C(=O)Nc2ccc3ccccc3c21 |  |  | 6.21 | 10
30 | CCN(CC)CCCn1c2ccccc2c2nc3ccccc3nc21 |  |  | 6.11 | 30
31 | CN(C)CCOCCn1c2ccccc2c2nc3ccccc3nc21 |  |  | 5.59 | 32
32 | CN1CCN(CC(=O)NN2C(=O)c3cccc4cccc(c34)C2=O)CC1 | 84 | 100 | 5.43 | 
33 | CN(C)CCNCCn1c2ccccc2c2nc3ccccc3nc21 | 99 | > 100 | 6.83 | 42
34 | CCN(CC)CCn1c2ccccc2c2nc3ccccc3nc21 |  |  | 6.07 | 90
35 | O=C(CCCn1c2ccccc2c2nc3ccccc3nc21)OCCCN1CCOCC1 |  |  | 5.35 | 100
36 | c1ccc2nc3c(nc2c1)c1ccccc1n3CCOCCN1CCOCC1 |  |  | 5.32 | 50
